# pIC50: −log10 of the molar value.
# How the values were obtained:
# CHO-AA8 = assay: Aerobic cytotoxicity was assessed in a growth inhibition assay using log phase cultures of the chinese hamster ovary fibroblast line AA8; assay type: functional, cell-based
# In short: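 AA8 Chinese hamster ovary cells seeded at 200 cells/well, grown 24 h, then exposed 18 h to five 2-fold serial dilutions in duplicate. Drug washed out, cells grown a further 78 h, density read by methylene blue staining. IC50 = concentration giving 50% growth inhibition versus controls. Values are means ± SEM.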
# [1] = Tested for hypersensitivity factor which is the ratio of cytotoxicities against aerobic UV4 cells and chinese hamster ovary fibroblast line AA8
# [2] = Ratio of the cytotoxicities against drug induced aerobic Walker cells and chinese hamster ovary fibroblast line AA8; assay type: functional
# In short: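 IC50 in AA8 divided by IC50 in Walker 256 (WS) cells. Walker cells were seeded at 225 cells/0.15 mL with continuous aerobic drug exposure over 4 days, read by MTT. Ratios are interexperiment means.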
# [3] = Solubility (alpha-MEM culture medium, containing 5% fetal calf serum); assay type: physicochemical; conditions: alpha-MEM culture medium with 5% fetal calf serum; read-out: S
# In short: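 Solubility (mM) in α-MEM with 5% fetal calf serum, measured at ambient temperature by UV spectroscopy.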
# [4] = The ratio of the cytotoxicities against UV4 cell line in the air and N2 was measured using clonogenic assay.; assay type: functional
# In short: (§1)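 UV4 cells (10^6/mL, stirred 10 mL suspensions) were gassed with 5% CO2 in air or in N2 after 60 min pre-equilibration, with clonogenic survival sampled over time. Concentrations giving similar kill rates under each gas were chosen. Ratio = CT10(air)/CT10(N2). Mean ± SEM of separate experiments.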
# UV4 [5] = assay: Tested for the product of drug concentration and exposure time required to reduce UV4 cell survival to 10% under hypoxic condition by clonogenic assay
# UV4 [6] = assay: The ratio of the cytotoxicities against UV4 cell line in the air and N2 was measured using clonogenic assay; assay type: functional, Cricetulus griseus; in short: as §1
SMILES,"pIC50 (CHO-AA8; Cricetulus griseus, CHO-AA8)",IC50 ratio [1],IC50 ratio [2],solubility [3] [µM],CT10 ratio [4],CT10 (UV4 [5]) [µM·h],CT10 ratio (UV4 [6]),pIC50 (CHO-AA8; cho-aa8)
O=C(O)c1cc(N(CCCl)CCCl)c([N+](=O)[O-])cc1[N+](=O)[O-],1.97,1.4,4.7,18000,>1.2,19000,,
NC(=S)c1cc(N(CCCl)CCCl)c([N+](=O)[O-])cc1[N+](=O)[O-],< 4.60,>2,>1,38,,19,>3,
NC(=O)c1cc(NCCCl)c([N+](=O)[O-])cc1[N+](=O)[O-],3.13,1.4,380,,,,,
NC(=O)c1cc(N(CCI)CCI)c([N+](=O)[O-])cc1[N+](=O)[O-],4.47,2.6,5.2,35,,4.4,42,
NC(=O)c1cc(N2CC2)c([N+](=O)[O-])cc1[N+](=O)[O-] [TRETAZICAR],3.25,50,37000,7900,,225,3.6,
CN(C)CCNC(=O)c1cc(N(CCCl)CCCl)c([N+](=O)[O-])cc1[N+](=O)[O-],3.66,3.9,5.6,35000,,21,60,
O=C(c1cc(N(CCCl)CCCl)c([N+](=O)[O-])cc1[N+](=O)[O-])N1CCOCC1,3.62,23,4.1,30,,125,1.3,
O=C(O)CCNC(=O)c1cc(N(CCCl)CCCl)c([N+](=O)[O-])cc1[N+](=O)[O-],2.21,1.1,1.5,11000,,12000,2.3,
O=C(c1cc(N2CC2)c([N+](=O)[O-])cc1[N+](=O)[O-])N1CCOCC1,3.16,330,800,,,30,1.7,
CS(=O)(=O)OCCN(CCOS(C)(=O)=O)c1cc(C(N)=O)c([N+](=O)[O-])cc1[N+](=O)[O-],,>4,>3,530,,70,17,
NC(=O)c1cc(N(CCBr)CCBr)c([N+](=O)[O-])cc1[N+](=O)[O-],4.24,7.5,3.1,42,,8,20,
N#Cc1cc(N(CCCl)CCCl)c([N+](=O)[O-])cc1[N+](=O)[O-],4.62,6.8,3.2,120,,10,8.5,
CN(C)C(=O)c1cc(N(CCCl)CCCl)c([N+](=O)[O-])cc1[N+](=O)[O-],3.51,1.4,<0.3,130,,250,>20,
NS(=O)(=O)c1cc(N(CCCl)CCCl)c([N+](=O)[O-])cc1[N+](=O)[O-],5.70,1.5,1.7,160,,5.7,2.1,
CCN(CCCl)c1cc(C(=O)NCCN(C)C)c([N+](=O)[O-])cc1[N+](=O)[O-],3.24,1.9,5,> 38000,,390,3.5,
CS(=O)(=O)NS(=O)(=O)c1cc(N(CCCl)CCCl)c([N+](=O)[O-])cc1[N+](=O)[O-],3.33,1,1.5,32000,,980,5.2,
CCN(CCCl)c1cc(C(N)=O)c([N+](=O)[O-])cc1[N+](=O)[O-],< 4.01,,>1,160,,> 300,,
NC(=O)c1cc(N(CCCl)CCCl)c([N+](=O)[O-])cc1[N+](=O)[O-],,6.8,4.1,190,,95,58,3.33
C[N+](C)([O-])CCNC(=O)c1cc(N(CCCl)CCCl)c([N+](=O)[O-])cc1[N+](=O)[O-],2.14,1.7,2.3,> 42000,,4500,8,
O=C(NCC(O)CO)c1cc(N(CCCl)CCCl)c([N+](=O)[O-])cc1[N+](=O)[O-] (stereo not given),2.71,4.4,1.6,7400,,465,8.6,
O=C(NCCN1CCOCC1)c1cc(N(CCCl)CCCl)c([N+](=O)[O-])cc1[N+](=O)[O-],3.04,3,3.7,4700,,83,45,
CS(=O)(=O)OCCN(CCCl)c1cc(C(N)=O)c([N+](=O)[O-])cc1[N+](=O)[O-],3.02,13,6,840,60,48,,
O=C(NCCO)c1cc(N(CCCl)CCCl)c([N+](=O)[O-])cc1[N+](=O)[O-],< 4.00,,,100,,,,
CNC(=O)c1cc(N(CCCl)CCCl)c([N+](=O)[O-])cc1[N+](=O)[O-],< 4.00,,,200,,> 360,,

# From ChEMBL document CHEMBL1127572, “Hypoxia-selective antitumor agents. 9. Structure-activity relationships for hypoxia-selective cytotoxicity among analogues of 5-[N,N-bis(2-chloroethyl)amino]-2,4-dinitrobenzamide” (J Med Chem, 1994)
